From ChEMBL document CHEMBL1134569, “Synthesis and in vitro and in vivo antimalarial activity of new 4-anilinoquinolines” (J Med Chem, 2001)

Legend:
[1] = Cytotoxicity upon MRC-5 cells (diploid embryonic lung cell line) at 6.3 uM; type: cell-based, MRC5; conditions: human
How it was run: (§1)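 MRC-5 human diploid embryonic lung cells seeded at 5000/well, washed after 24 h, then given 2-fold drug dilutions in RPMI + 5% FCS (final DMSO below 0.5%). Incubated at 37 °C, 5% CO₂, for 7 days. MTT read-out at 540 nm, scored as percent absorbance reduction versus untreated controls.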

[2] = tested on: Plasmodium falciparum; assay: Inhibitory activity against chloroquine-resistant Plasmodium falciparum FcB1R; type: functional, organism-based; conditions: Plasmodium falciparum
[3] = Cytotoxicity upon MRC-5 cells (diploid embryonic lung cell line) at 1.6 uM conc.; type: cell-based, MRC5; conditions: human; how it was run: as §1
[4] = Cytotoxicity upon MPMs (mouse peritoneal macrophages) at 12.5 uM conc.; Toxic
How it was run: (§2)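 Mouse peritoneal macrophages harvested 48 h after potato-starch stimulation and seeded at 30000 cells/well. After 24 h, washed and exposed to 2-fold drug dilutions in RPMI + 5% FCS (final DMSO below 0.5%) at 37 °C, 5% CO₂, for 7 days. Toxicity scored microscopically as toxic or not versus untreated controls.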

[5] = Cytotoxicity upon MPMs (mouse peritoneal macrophages) at 2 uM; how it was run: as §2
[6] = Cytotoxicity upon MPMs (mouse peritoneal macrophages) at 6.3 uM conc.; Toxic; how it was run: as §2
[7] = Cytotoxicity upon MRC-5 cells (diploid embryonic lung cell line) at 25 uM conc.; type: cell-based, MRC5; conditions: human; how it was run: as §1
[8] = Cytotoxicity upon MPMs (mouse peritoneal macrophages) at 12.5 uM conc.;NT=No Toxicity; how it was run: as §2
[9] = tested on: Mus musculus; assay: Antimalarial activity on Plasmodium berghei in mice (Mus musculus) dosed at 40 mg/kg at day 4; type: functional
How it was run: (§3)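 Female Swiss CD-1 mice (4 weeks, 20-25 g), three per group, infected ip with about 10⁷ P. berghei ANKA 65 parasitized erythrocytes from an infected donor. Dosed orally at 40 mg/kg in 100% DMSO at infection, then ip for the following 4 days. Parasitaemia reduction and mean survival time compared with three DMSO-dosed infected controls.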

[10] = tested on: Mus musculus; assay: Change in the mean survival time of the treated mice infected with Plasmodium berghei, dosed at 40 mg/kg; type: functional
How it was run: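 P. berghei ANKA 65 in 4-week-old female Swiss CD-1 mice (20-25 g), infected ip with about 10⁷ parasitized erythrocytes; 40 mg/kg given orally at infection (formulated in 100% DMSO), then ip over the following 4 days; three mice per group; mean survival time of treated mice compared with three infected DMSO-dosed controls.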

[11] = Cytotoxicity upon MPMs (mouse peritoneal macrophages) at 6.3 uM; how it was run: as §2
[12] = tested on: Plasmodium falciparum; assay: Inhibitory activity against chloroquine-sensitive Plasmodium falciparum THAI
[13] = tested on: Plasmodium falciparum; assay: Inhibitory activity against chloroquine-resistant Plasmodium falciparum K1; type: functional, organism-based
[14] = Cytotoxicity upon MRC-5 cells (diploid embryonic lung cell line) at 1 uM; type: cell-based, MRC5; conditions: human; how it was run: as §1
[15] = Cytotoxicity upon MRC-5 cells (diploid embryonic lung cell line) at 8 uM; type: cell-based, MRC5; conditions: human; how it was run: as §1
[16] = Cytotoxicity upon MPMs (mouse peritoneal macrophages) at 8 uM conc.;NT=No Toxicity; how it was run: as §2
[17] = Cytotoxicity upon MRC-5 cells (diploid embryonic lung cell line) at 32 uM; type: cell-based, MRC5; conditions: human; how it was run: as §1
[18] = Cytotoxicity upon MPMs (mouse peritoneal macrophages) at 32 uM; how it was run: as §2
[19] = Cytotoxicity upon MRC-5 cells (diploid embryonic lung cell line) at 6.3 uM concentration; type: cell-based, MRC5; conditions: human; how it was run: as §1
[20] = Cytotoxicity upon MPMs (mouse peritoneal macrophages) at 32 uM concentration; Toxic Compound.; how it was run: as §2
[21] = Cytotoxicity upon MPMs (mouse peritoneal macrophages) at 2 uM concentration; NT=No toxicity; how it was run: as §2
[22] = Cytotoxicity upon MPMs (mouse peritoneal macrophages) at 12.5 uM concentration; Toxic Compound; how it was run: as §2
[23] = Cytotoxicity upon MRC-5 cells (diploid embryonic lung cell line) at 25 uM concentration; type: cell-based, MRC5; conditions: human; how it was run: as §1
[24] = Cytotoxicity upon MPMs (mouse peritoneal macrophages) at 6.3 uM concentration; Toxic Compound; how it was run: as §2
[25] = Cytotoxicity upon MRC-5 cells (diploid embryonic lung cell line) at 32 uM concentration; type: cell-based, MRC5; conditions: human; how it was run: as §1
[26] = Cytotoxicity upon MRC-5 cells (diploid embryonic lung cell line) at 3.1 uM concentration; type: cell-based, MRC5; conditions: human; how it was run: as §1
[27] = Cytotoxicity upon MRC-5 cells (diploid embryonic lung cell line) at 12.5 uM concentration; type: cell-based, MRC5; conditions: human; how it was run: as §1
[28] = Cytotoxicity upon MPMs (mouse peritoneal macrophages) at 3.1 uM concentration; NT= No toxicity.; how it was run: as §2
[29] = Cytotoxicity upon MRC-5 cells (diploid embryonic lung cell line) at 8 uM concentration; type: cell-based, MRC5; conditions: human; how it was run: as §1
[30] = Cytotoxicity upon MRC-5 cells (diploid embryonic lung cell line) at 1 uM concentration; type: cell-based, MRC5; conditions: human; how it was run: as §1
[31] = Cytotoxicity upon MPMs (mouse peritoneal macrophages) at 3.1 uM conc.;NT=No Toxicity; how it was run: as §2
[32] = tested on: Mus musculus; assay: Antimalarial activity on Plasmodium berghei in mice (Mus musculus) dosed at 40 mg/kg at day 7; type: functional; how it was run: as §3
[33] = Cytotoxicity upon MRC-5 cells (diploid embryonic lung cell line) at 12.5 uM; type: cell-based, MRC5; conditions: human; how it was run: as §1
[34] = Cytotoxicity upon MRC-5 cells (diploid embryonic lung cell line) at 3.1 uM; type: cell-based, MRC5; conditions: human; how it was run: as §1
[35] = Cytotoxicity upon MPMs (mouse peritoneal macrophages) at 12.5 uM concentration; No toxicity; how it was run: as §2
[36] = Cytotoxicity upon MPMs (mouse peritoneal macrophages) at 32 uM concentration; No toxicity; how it was run: as §2
[37] = Cytotoxicity upon MRC-5 cells (diploid embryonic lung cell line) at 1.6 uM concentration; type: cell-based, MRC5; conditions: human; how it was run: as §1
[38] = Cytotoxicity upon MPMs (mouse peritoneal macrophages) at 2 uM concentration; No toxicity; how it was run: as §2
[39] = Cytotoxicity upon MPMs (mouse peritoneal macrophages) at 8 uM concentration; No toxicity; how it was run: as §2
[40] = Cytotoxicity upon MPMs (mouse peritoneal macrophages) at 3.1 uM concentration; No toxicity; how it was run: as §2
[41] = Cytotoxicity upon MPMs (mouse peritoneal macrophages) at 6.3 uM concentration; No toxicity; how it was run: as §2

Row | SMILES | cytotoxicity at 6.3 µM [1] [%] | IC50 [2] [nM] | cytotoxicity at 1.6 µM [3] [%] | Cytotoxicity [4] | NT [5] | cytotoxicity at 25 µM [7] [%] | IC50 [12] [nM] | IC50 [13] [nM] | cytotoxicity at 1 µM [14] [%] | cytotoxicity at 8 µM [15] [%] | NT [16] | cytotoxicity at 32 µM [17] [%] | Cytotoxicity [18] | also measured
1 | O=C(CN1CCCCC1)Nc1cc(COC(=O)CCCCCCCN2CCCCC2)cc(Nc2ccnc3cc(Cl)ccc23)c1 | 84 | 165 | 0 | Toxic | Cytotoxicity upon MPMs at 2 uM | 83 |  |  |  |  |  |  |  | Cytotoxicity [6]: Toxic
2 | O=C(CN1CCCCC1)Nc1cc(COC(=O)CCCCN2CCOCC2)cc(Nc2ccnc3cc(Cl)ccc23)c1 | 0 | 14.1 | 0 |  | Cytotoxicity upon MPMs at 2 uM | 0 | 15.2 | 22.5 |  |  |  |  |  | NT [8]: Cytotoxicity upon MPMs at 2 uM; Reduction in parasitemia [9]: 97.9%; Excess MST [10]: 100%; NT [11]: Cytotoxicity upon MPMs at 2 uM
3 | O=Cc1cc(NC(=O)CN2CCCCC2)cc(Nc2ccnc3cc(Cl)ccc23)c1 |  | 282 |  |  | Cytotoxicity upon MPMs at 2 uM |  |  |  | 0 | 0 | Cytotoxicity upon MPMs at 2 uM | 0 |  | 
4 | CN(C)CCCNCc1cc(NC(=O)CN2CCCCC2)cc(Nc2ccnc3cc(Cl)ccc23)c1 |  | 134 |  |  | Cytotoxicity upon MPMs at 2 uM |  |  |  | 0 | 0 | Cytotoxicity upon MPMs at 2 uM | 78 | Cytotoxicity upon MPMs at 32 uM | 
5 | CCN(CC)Cc1cc(Nc2ccnc3cc(Cl)ccc23)ccc1O.Cl |  | 7.4 |  |  |  |  | 7.3 | 14.5 |  |  |  |  |  | cytotoxicity at 6.3 µM [19]: 0%; Cytotoxicity [20]: Toxic; NT [21]: No toxicity; Cytotoxicity [22]: Toxic; cytotoxicity at 25 µM [23]: 91%; Cytotoxicity [24]: Toxic; cytotoxicity at 32 µM [25]: 91%; cytotoxicity at 3.1 µM [26]: 0%; cytotoxicity at 12.5 µM [27]: 0%; NT [28]: No toxicity; cytotoxicity at 8 µM [29]: 0%; cytotoxicity at 1 µM [30]: 0%
6 | N#Cc1ccc(CN2CCN(Cc3cc(NC(=O)CN4CCCCC4)cc(Nc4ccnc5cc(Cl)ccc45)c3)CC2)cc1 |  | 13.3 |  |  | Cytotoxicity upon MPMs at 2 uM |  |  |  | 0 | 100 | Cytotoxicity upon MPMs at 2 uM | 100 | Cytotoxicity upon MPMs at 32 uM | 
7 | CN(C)CCNCc1cc(NC(=O)CN2CCCCC2)cc(Nc2ccnc3cc(Cl)ccc23)c1 |  | 15.5 |  |  | Cytotoxicity upon MPMs at 2 uM |  |  |  | 0 | 15 | Cytotoxicity upon MPMs at 2 uM | 100 | Cytotoxicity upon MPMs at 32 uM | 
8 | O=C(CN1CCCCC1)Nc1cc(CN2CCOCC2)cc(Nc2ccnc3cc(Cl)ccc23)c1 |  | 9.5 |  |  | Cytotoxicity upon MPMs at 2 uM |  | 12.8 | 12.4 | 0 | 0 | Cytotoxicity upon MPMs at 2 uM | 100 | Cytotoxicity upon MPMs at 32 uM | Reduction in parasitemia [9]: 100%
9 | O=C(CN1CCCCC1)Nc1cc(CO)cc(Nc2ccnc3cc(Cl)ccc23)c1 | 0 | 44.5 | 0 | Toxic |  | 98 | 89.6 | 152 | 0 | 0 |  | 99 |  | Excess MST [10]: 110%; NT [31]: Cytotoxicity upon MPMs at 6.3 uM; Reduction in parasitemia [32]: 60%; NT [11]: Cytotoxicity upon MPMs at 6.3 uM; cytotoxicity at 12.5 µM [33]: 0%; cytotoxicity at 3.1 µM [34]: 0%
10 | O=C(CN1CCCCC1)Nc1cc(COC(=O)c2ccnc3ccccc23)cc(Nc2ccnc3cc(Cl)ccc23)c1 | 100 | 25.6 | 62 | Toxic | Cytotoxicity upon MPMs at 2 uM | 100 |  |  |  |  |  |  |  | Cytotoxicity [6]: Toxic
11 | O=C(CN1CCCCC1)Nc1cc(COC(=O)CCCCN2CCCCC2)cc(Nc2ccnc3cc(Cl)ccc23)c1 | 90 | 15.5 | 0 |  | Cytotoxicity upon MPMs at 2 uM | 92 | 17.3 | 19.1 |  |  |  |  |  | NT [8]: Cytotoxicity upon MPMs at 2 uM; Reduction in parasitemia [9]: 99.99%; Excess MST [10]: 0%; NT [11]: Cytotoxicity upon MPMs at 2 uM
12 | CCN(CC)CCCC(C)Nc1ccnc2cc(Cl)ccc12 (centres undefined) [CHLOROQUINE] |  |  |  |  |  |  |  |  |  |  |  |  |  | cytotoxicity at 6.3 µM [19]: 0%; NA [35]: Not Active; NA [36]: Not Active; cytotoxicity at 25 µM [23]: 0%; cytotoxicity at 1.6 µM [37]: 0%; cytotoxicity at 32 µM [25]: 0%; cytotoxicity at 3.1 µM [26]: 0%; NA [38]: Not Active; NA [39]: Not Active; NA [40]: Not Active; cytotoxicity at 12.5 µM [27]: 0%; cytotoxicity at 8 µM [29]: 0%; NA [41]: Not Active; cytotoxicity at 1 µM [30]: 0%
13 | CC1CCN(CC(=O)Nc2cc(CO)cc(Nc3ccnc4cc(Cl)ccc34)c2)CC1 | 0 | 77.7 |  | Toxic |  |  |  |  |  |  |  |  |  | cytotoxicity at 12.5 µM [33]: 100%; Cytotoxicity [6]: Toxic; cytotoxicity at 3.1 µM [34]: 0%
